In the library only some 2% were active in any assay of this set; here they are far more common.
CHRM1 antagonist: human CHRM1 antagonism | P11229 | inhibition, % at 3 µM | 1.3% of 360,000 active | CHO-K1 hM1, Fluo-8 calcium fluorescence, ACh EC80 antagonist | AID 588852;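 active = percent inhibition above its own plate's cutoff, namely the mean of that plate's compound wells plus 3 SD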;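 also: peak over basal fluorescence ratio during 140 s after agonist addition; 0% = ACh EC80 plus DMSO and 100% = DMSO alone without agonist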
CHRM1 agonist: activates human CHRM1 receptor; activation, % at 3 µM; 0.33% of 360,000 active; CHO-K1 hM1, Fluo-8 calcium fluorescence, agonist mode; 0% DMSO, 100% acetylcholine EC100; P11229;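 active = activation above the run's mean compound activation plus 3 SD, cut at about 16% in these data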;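 also: peak over basal fluorescence ratio within a 140 s kinetic read after compound addition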
M1 PAM: positive allosteric modulators of human M1 muscarinic receptor; P11229; CHO-K1 hM1, Fluo-8 calcium fluorescence, ACh EC20; 0% = ACh EC20, 100% = maximal ACh; activation, % at 3 µM; 0.088% of 360,000 active; AID 588819; in the data active = activation above about 19%, passing the limit was not always enough
CHRM5 PAM: CHRM5 positive allosteric modulation | AID 624038 | 0.3% of 360,000 active | CHO-K1 hM5, Fluo-8 calcium, ACh EC20 PAM; 0% = ACh EC20, 100% = ACh EC100 | P08912 | activation, % at 3 µM;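 active = activation above the run cutoff, the mean activation of all test compounds plus 3 SD, cut at about 18% in these data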
Target sequence (P08912 whole entry, looked up): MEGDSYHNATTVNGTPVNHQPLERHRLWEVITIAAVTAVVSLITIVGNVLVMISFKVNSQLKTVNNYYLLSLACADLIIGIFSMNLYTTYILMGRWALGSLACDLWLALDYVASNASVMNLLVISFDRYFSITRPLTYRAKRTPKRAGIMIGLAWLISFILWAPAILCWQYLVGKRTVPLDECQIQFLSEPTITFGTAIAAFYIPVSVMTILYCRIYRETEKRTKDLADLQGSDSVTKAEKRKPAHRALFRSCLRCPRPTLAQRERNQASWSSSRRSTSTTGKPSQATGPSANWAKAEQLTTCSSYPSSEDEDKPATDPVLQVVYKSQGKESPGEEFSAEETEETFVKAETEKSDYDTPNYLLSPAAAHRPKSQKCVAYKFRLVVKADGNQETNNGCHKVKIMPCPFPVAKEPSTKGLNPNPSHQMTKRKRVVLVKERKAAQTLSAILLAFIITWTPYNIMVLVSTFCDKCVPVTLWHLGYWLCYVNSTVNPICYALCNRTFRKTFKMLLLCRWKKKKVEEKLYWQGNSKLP
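Measured by: Fluo-8 calcium fluorescence; material: human M5 receptor in CHO-K1 cells; schedule: Post-acetylcholine fluorescence recording 140 s; benchmarks: low control EC20 acetylcholine (0%), high control EC100 acetylcholine (100%); read-out: Max/basal fluorescence ratio as % of EC20–EC100 ACh window; compound: single dose, 3 µM nominal final test concentration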
M5 antag: CHRM5 antagonism in calcium assay; CHO-hM5 cells, Fluo-8 calcium fluorescence, ACh EC80; 0.59% of 360,000 active; inhibition, % at 3 µM; P08912;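 active = inhibition above a per-plate cutoff, the mean of that plate's test compounds plus 3 SD, cut at about 27% in these data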;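 also: 0% = acetylcholine EC80 with DMSO and 100% = DMSO without agonist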
M5 ag: agonists of human muscarinic M5 receptor (CHRM5) | P08912 | CHO-K1 hM5 cells, Fluo-8 calcium fluorescence; 0% DMSO wells, 100% maximal acetylcholine response | activation, % at 3 µM | 0.19% of 360,000 active;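 active = activation above the run's mean over test compounds plus 3 SD, cut at about 23% in these data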;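 also: signal is peak over basal fluorescence ratio across the kinetic read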
* = called active by the depositor; nt = no result given; ! = not active in a repeat.

SMILES	CHRM1 antagonist	CHRM1 agonist	M1 PAM	CHRM5 PAM	M5 antag	M5 ag
Fc1ccccc1Cn1c2[n+](c3ccc(C(F)(F)F)cc31)CCCCC2	33.6*	-8.8	-20.4	-3.0	2.9	-17.4
Cc1cccc(NC(=O)C(=O)C2C(=O)Nc3ccccc32)c1 (centres undefined)	14.5	1.4	-1.7	18.7*	-5.8	2.3
CCc1ccc2c(c1)NC(=O)C2(C)Cc1ccccc1C#N (centres undefined)	-9.0	-3.0	8.2	-2.5	7.7	-1.7
Cc1ccccc1OCC(=O)NNC(=S)NC(=O)c1ccco1	-1.7	17.7*	6.5	0.6	7.8	1.4
CC(c1ccon1)N(C)C(=O)c1cccc(OC2CCN(S(C)(=O)=O)CC2)c1 (centres undefined)	12.7	-1.2	-7.0	-1.0	-0.8	0.4
COc1cc(/C=C/C(O)=C/C(=O)/C=C/c2ccc(O)cc2)ccc1O	39.3*	18.3*	-19.9	-34.8	40.6*	47.9*
CCN(CC)Cc1nc2nc(Cl)c(Cl)nc2[nH]1	-14.6	-4.8	8.6	-2.7	3.2	0.3
COc1ccc(C(=O)Nc2c3c(nn2-c2ccc(Cl)cc2)CS(=O)(=O)C3)cc1	-13.9	2.1	7.0	25.5*	-82.5	4.8
CNC(=S)N1N=C(c2ccc(OC)cc2)CC1c1ccccc1Cl (centres undefined)	34.5*	-7.7	-21.7	-9.3	8.5	-3.9
Cc1nn(C)c(C)c1/C=C(\C#N)S(=O)(=O)c1ccc(F)cc1	-2.4	-0.4	-1.9	-0.2	-3.7	0.6
CCN(CC)Cc1cc(Oc2ccc(O)c(CN(CC)CC)c2)ccc1O	34.6*	-13.0	-19.1	-2.4	2.3	-5.9
COc1ccc2ccccc2c1/C=N/N1C(=O)CSC1=S	0.3	-4.4	1.1	-0.8	5.4	-5.1
O=C(C1CCN(Cc2ccc(Cl)cc2)CC1)N1CCN(C(c2ccccc2)c2ccccc2)CC1	99.3*	-7.2	-26.6	-19.1	43.7*	-8.2
O=C1N(c2ccccc2)C[C@@H]2C[C@@H](c3cccs3)N3CCC[C@@]123	90.0*	-8.8	-26.0	-7.5	6.8	-18.3
O=C(Nc1cc(S(=O)(=O)N2CCOCC2)ccc1Cl)c1ccncc1	-6.4	-2.0	1.3	1.0	2.6	4.0
CC1CCC2(CC1)NC(=O)N(CC(=O)NCc1ccc3c(c1)OCO3)C2=O (centres undefined)	6.5	-5.1	0.1	-13.6	31.0*	-9.0
COc1ccc(S(=O)(=O)N(C)C[C@H]2Oc3ccc(NS(=O)(=O)c4ccc(F)cc4)cc3C(=O)N([C@H](C)CO)C[C@@H]2C)cc1	-11.9	-3.1	8.8	3.8	2.8	-4.4
CN(C)C(C)(C)/C=C/C(O)(c1ccccc1)c1ccccc1	100.0*	-7.9	-25.9	-30.1	63.5*	-19.9
Cn1c(SCC(=O)c2cc(Cl)c(Cl)s2)nnc1-c1ccco1	-17.1	-0.6	10.4	19.2*	-10.9	5.8
Cc1nc2nc(SCC(=O)NCCCN3CCCCC3)nn2c(C)c1Cc1ccccc1	13.7	-11.2	-18.0	-3.8	13.6	-6.0
CC(C)CC(=O)Nc1ccc(S(=O)(=O)N2CCCC2)cc1	-3.2	-6.0	3.4	-3.4	28.2*	-5.0
COc1ccc(S(=O)(=O)Nc2ccc3c(c2)OCO3)cc1OC	-2.4	0.7	-0.4	0.7	0.8	1.5
CC(C)CNC(=O)c1cccc2c(-c3cccc(C(N)=O)c3)coc12	14.4	1.5	-14.1	-0.8	5.5	5.7
COCCN1C(=O)C(CC(=O)Nc2ccc(C(C)=O)cc2)SC1=Nc1ccccc1 (centres undefined)	-7.0	0.5	-1.3	-12.2	28.8*!	-0.6
O=S(=O)(c1ccccc1)N1CCN(c2ccccc2)CC1	-13.4	-2.2	11.5	1.8	-9.8	0.0
SMILES	CHRM1 antagonist	CHRM1 agonist	M1 PAM	CHRM5 PAM	M5 antag	M5 ag
CC(C)N(CC#CC(O)(c1ccccc1)c1ccccc1)C(C)C	100.3*	-9.3	-26.2	-31.8	95.6*	-21.4
CCc1nn(CC(=O)NCCCN(C)C2CCCCC2)c(=O)c2cc3occc3n12	5.2	-13.3	-5.4	-2.2	15.6	-5.7
COc1ccc(C2c3ccc(O)cc3Oc3ncn(CCN4CCOCC4)c(=N)c32)cc1OC (centres undefined)	-15.2	9.8	-1.5	5.4	-5.3	4.2
COc1ccccc1CNC(=O)C1CC(c2ccccc2[N+](=O)[O-])=NO1 (centres undefined)	-8.9	-2.5	11.5	20.7*	-5.9	-0.1
COc1ccc(CN(C)c2ccc(S(=O)(=O)N3CCN(C)CC3)cc2[N+](=O)[O-])cc1OC	42.5*	2.8	-15.5	-20.4	22.6	7.8
Cc1ccc(S(=O)(=O)NCC2CCCO2)cc1 (centres undefined)	-6.2	0.9	5.1	14.2	-12.5	2.5
Clc1ccc(CSc2nnc(NC3=NCCCCC3)s2)cc1	33.4*	-5.1	-15.9	-19.3	7.4	-3.0
Nc1nonc1-n1nnc(C(=O)N/N=C/c2ccoc2)c1-c1ccccc1	-0.9	16.1*	4.5	2.0	2.2	13.8
C[C@H](O)CNC(=O)c1[nH]cnc1C(=O)N[C@@H](C)c1ccccc1	3.9	-3.7	-3.7	8.1	-6.9	1.2
CCc1nc2c(OCCC3CCCCC3)cccn2c1N(C)C(=O)c1ccc(C)cc1	0.8	-8.7	-8.0	-3.6	3.2	-2.5
Nc1nonc1-n1nnc(C(=O)N/N=C/c2ccc(F)cc2)c1-c1cccs1	-1.0	19.2*	3.5	-1.0	1.9	7.5
COc1ccc(C2=NOC(Cn3nc(C(=O)NCc4ccco4)cc3-c3ccccc3)C2)cc1 (centres undefined)	33.2*	0.5	-20.8	-29.4	10.2	4.4
Cc1cccc(N2CCN(C(=O)c3ccc4c(c3)OCCO4)CC2C)c1 (centres undefined)	-0.6	-3.4	-0.8	2.0	6.2	2.9
O=C1C(Cl)=C(N2CCN(Cc3ccccc3)CC2)C(=O)N1Cc1ccccc1	56.9*	-6.7	-24.5	-26.4	13.7	-10.7
COc1ccc(S(=O)(=O)N2CCN(c3ccccc3)CC2)cc1	1.0	-8.1	1.8	-11.5	28.4*	-5.4
COc1c(F)c(F)c(C(=O)Nc2ccccc2N2CCN(C(=O)C(C)C)CC2)c(F)c1F	-6.7	-0.7	7.2	30.6*	26.6	1.7
CCN(CC)C1CCN(C(=O)c2ccc(OC3CCN(CCc4ccccc4)CC3)cc2)C1 (centres undefined)	62.5*	-6.5	-22.4	-14.3	12.2	-6.1
CCCCCCCCN1C(=O)[C@H](CC(=O)NCCCOC)C[C@@]2(C(=O)OC)CCCCC=C12	nt	nt	nt	0.5	0.5	-1.4
CN1CCN(c2ncccc2S(=O)(=O)N2CCCCC2)CC1	98.8*	-4.8	-22.0	-15.3	98.6*	-11.2
CCCCOC(=O)CSc1nc(N)c(C#N)c(-c2ccc(OC)cc2)c1C#N	-12.4	-3.8	4.5	23.1*	-21.2	-4.1
COc1ccc(N2C(=O)c3ccccc3NC(=O)C2C(=O)NCCc2ccccc2F)cc1 (centres undefined)	nt	nt	nt	-11.1	15.5	0.8
Cc1n[nH]c(C)c1CCCCOc1ccccc1[N+](=O)[O-]	23.1	-2.1	-13.8	-23.5	34.5*	-6.4
